What was measured:
Canis familiaris [1] = assay: Inhibition of gastric acid secretion at 40 mg/kg oral administration to dogs; format: functional; conditions: Canis lupus familiaris, Stomach
How it was run: (§1)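 Unanesthetized female beagle dogs with chronic gastric fistula; compound in 50 mL aqueous 1% methylcellulose delivered into stomach via fistula cannula 60 min before gastrin tetrapeptide (64 μg/kg sc, maximal secretory dose). Gastric output drained by gravity over three 30-min periods; acid concentration by titration to pH 7 with 0.01 N NaOH; percent decrease in acid concentration versus placebo trial in same animal; dose as base weight.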

Canis familiaris [2] = assay: Inhibition of gastric acid secretion at 20 mg/kg oral administration to dogs; format: functional; conditions: Canis lupus familiaris, Stomach; how it was run: as §1
Canis familiaris [3] = assay: Inhibition of gastric acid secretion at 40 mg/kg oral administration to dogs; Compound is CNS (central nervous system) effective; format: functional, organism-based; design: dose 40 mg/kg; conditions: Canis lupus familiaris, Stomach; how it was run: as §1
Canis familiaris [4] = assay: Acid output of gastrin tetrapeptide stimulated inhibition of gastric secretion when administered perorally in dogs; format: functional; conditions: Canis lupus familiaris, Stomach, po
How it was run: (§2)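 Unanesthetized female beagle dogs with chronic gastric fistula; compound in 50 mL 1% aqueous methylcellulose given into stomach via fistula cannula 60 min before stimulant (gastrin tetrapeptide 64 μg/kg sc, or histamine dihydrochloride 64 μg base/kg sc). Output drained by gravity, three 30-min periods; volume measured, acid concentration titrated to pH 7 with 0.01 N NaOH, output = volume × concentration. Percent change vs placebo trial in same dog.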

Canis familiaris [5] = assay: Volume of histamine stimulated inhibition of gastric secretion when administered perorally in dogs; format: functional; conditions: Canis lupus familiaris, Stomach, po; how it was run: as §2
Canis familiaris [6] = assay: Acid output of histamine stimulated inhibition of gastric secretion when administered perorally in dogs; format: functional; conditions: Canis lupus familiaris, Stomach, po; how it was run: as §2
Canis familiaris [7] = assay: Volume of gastrin tetrapeptide stimulated inhibition of gastric secretion when administered perorally in dogs; format: functional; conditions: Canis lupus familiaris, Stomach, po; how it was run: as §2
Canis familiaris [8] = assay: Acid concentration of histamine stimulated inhibition of gastric secretion when administered perorally in dogs; format: functional; conditions: Canis lupus familiaris, Stomach, po; how it was run: as §2
Canis familiaris [9] = assay: Acid concentration of gastrin tetrapeptide stimulated inhibition of gastric secretion when administered perorally in dogs; format: functional; conditions: Canis lupus familiaris, Stomach, po; how it was run: as §2
Canis familiaris [10] = assay: Inhibition of gastric acid secretion at 10 mg/kg oral administration to dogs; format: functional; conditions: Canis lupus familiaris, Stomach; how it was run: as §1

SMILES | inhibition in vivo at 40 mg/kg (Canis familiaris [1]) | inhibition in vivo at 20 mg/kg (Canis familiaris [2]) | inhibition in vivo at 10 mg/kg (Canis familiaris [10]) | further results
CC(C)N(CCN(C(=O)N(C)C)c1ccccn1)C(C)C | 82% | 17% |  | 
CNCCN(C(=O)N(C)C)c1cc(C)cc(C)n1 | 20% |  |  | 
CNC(=O)N(CCN(C(C)C)C(C)C)c1cc(C)cc(C)n1 |  | 44% |  | inhibition (Canis familiaris [3]): CNS effect
Cc1cc(C)nc(N(CCNC(C)C)C(=O)N(C)C)c1 | 42% | 33% |  | 
Cc1cc(C)nc(N(CCN(C(C)C)C(C)C)C(N)=O)c1 |  | 18% |  | inhibition (Canis familiaris [3]): CNS effect
CN/C(=N\CCSCc1nc[nH]c1C)NC#N [CIMETIDINE] |  |  |  | ED50 (Canis familiaris [4]): 3.6 mg/kg; ED50 (Canis familiaris [5]): 3.5 mg/kg; ED50 (Canis familiaris [6]): 2.6 mg/kg; ED50 (Canis familiaris [7]): 3.9 mg/kg; ED50 (Canis familiaris [8]): 5 mg/kg; ED50 (Canis familiaris [9]): 6.4 mg/kg
COc1ccnc(N(CCN(C(C)C)C(C)C)C(=O)N(C)C)c1 |  | 84% | 64% | 
Cc1cc(N(CCN(C(C)C)C(C)C)C(=O)N(C)C)nc(C)c1Cl |  | 95% | 62% | 
CC(C)N(CCN(C(=O)N(C)C)c1ccc(Cl)cn1)C(C)C |  | 63% | 44% | 
Cc1cc(C)nc(N(CCCCN(C(C)C)C(C)C)C(=O)N(C)C)c1 | 3% | 5% |  | 
Cc1cc(Cl)nc(N(CCN(C(C)C)C(C)C)C(=O)N(C)C)c1 |  | 71% | 52% | 
Cc1cc(C)nc(N(CCN(C(C)C)C(C)C)C(=O)N(C)C)c1.Cl |  | 100% | 70% | ED50 (Canis familiaris [4]): 3.3 mg/kg; ED50 (Canis familiaris [5]): 12.6 mg/kg; ED50 (Canis familiaris [6]): 5.1 mg/kg; ED50 (Canis familiaris [7]): 3.8 mg/kg; ED50 (Canis familiaris [8]): 9.6 mg/kg; ED50 (Canis familiaris [9]): 6.8 mg/kg
Cc1ccc(N(CCN(C(C)C)C(C)C)C(=O)N(C)C)nc1 | 33% | 19% |  | 
Cc1cccc(N(CCN(C(C)C)C(C)C)C(=O)N(C)C)n1 |  | 87% | 54% | 
Cc1cc(C)nc(N(CCN(C)C)C(=O)N(C)C)c1 | 58% | 58% | 14% | 
CCCN(CCC)CCN(C(=O)N(C)C)c1cc(C)cc(C)n1 | 93% | 22% |  | 
Cc1cc(C)nc(N(CCCN(C(C)C)C(C)C)C(=O)N(C)C)c1 | 35% | 0% |  | 
CC(C)N(CCN(C(=O)N(C)C)c1cccc(Cl)n1)C(C)C |  | 78% |  | 
Cc1ccnc(N(CCN(C(C)C)C(C)C)C(=O)N(C)C)c1 |  | 95% | 79% | 

Source: ChEMBL document CHEMBL1122360, “Inhibitors of gastric acid secretion: antisecretory 2-pyridylurea derivatives” (1983)
